Experiments:
[1] = target: Serine/threonine-protein kinase pim-2 (Homo sapiens) (UniProt Q9P1W9); assay: Inhibition of PIM2 at 5 to 10 uM
[2] = target: PI3-kinase p110-alpha/p85-alpha (Homo sapiens, UniProt P42336); assay: Inhibition of PI3K p110alpha/p85alpha-mediated AKT1 phosphorylation at Ser473 in human U2OS cells; format: cell-based
Method in brief: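 Endogenous phospho-Akt1 (Ser473) measured in U2OS osteosarcoma cells kept in 0.1% FBS and then serum-stimulated; read-out by cell-based ELISA with femto chemiluminescent substrate.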

[3] = target: Insulin-like growth factor 1 receptor (Homo sapiens) (UniProt P08069); assay: Inhibition of IGF1-R at 5 to 10 uM
[4] = system: Serine/threonine-protein kinase B-raf (Homo sapiens), P15056 [V600E]; assay: Inhibition of BRAF V600E mutant at 5 to 10 uM
Serine/threonine-protein kinase B-raf (Homo sapiens), P15056 [V600E], sequence (P15056 whole entry V600E): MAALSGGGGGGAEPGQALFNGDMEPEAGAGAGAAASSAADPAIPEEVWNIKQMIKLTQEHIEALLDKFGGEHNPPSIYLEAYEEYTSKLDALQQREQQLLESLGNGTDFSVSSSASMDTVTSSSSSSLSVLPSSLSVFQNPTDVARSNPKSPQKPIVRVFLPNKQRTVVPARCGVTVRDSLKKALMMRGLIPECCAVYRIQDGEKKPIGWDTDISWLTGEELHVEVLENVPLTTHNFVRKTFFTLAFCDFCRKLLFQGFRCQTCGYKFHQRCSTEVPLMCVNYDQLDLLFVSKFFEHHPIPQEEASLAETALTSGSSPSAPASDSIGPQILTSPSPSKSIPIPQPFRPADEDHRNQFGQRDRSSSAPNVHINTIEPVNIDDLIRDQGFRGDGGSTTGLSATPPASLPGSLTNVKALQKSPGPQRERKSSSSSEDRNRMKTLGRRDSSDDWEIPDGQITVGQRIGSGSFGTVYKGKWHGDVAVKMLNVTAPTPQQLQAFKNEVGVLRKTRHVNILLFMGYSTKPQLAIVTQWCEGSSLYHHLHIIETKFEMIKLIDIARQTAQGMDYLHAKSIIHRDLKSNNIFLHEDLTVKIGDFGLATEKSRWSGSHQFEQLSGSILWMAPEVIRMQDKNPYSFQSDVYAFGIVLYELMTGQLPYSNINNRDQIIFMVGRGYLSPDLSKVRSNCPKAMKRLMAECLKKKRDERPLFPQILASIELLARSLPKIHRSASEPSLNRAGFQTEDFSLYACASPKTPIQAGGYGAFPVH

[5] = target: Epidermal growth factor receptor (Homo sapiens) (UniProt P00533); assay: Inhibition of EGF-R at 5 to 10 uM
[6] = target: Tyrosine-protein kinase JAK2 (Homo sapiens) (UniProt O60674); assay: Inhibition of JAK2 at 5 to 10 uM
Tyrosine-protein kinase JAK2 (Homo sapiens), sequence (O60674 whole entry): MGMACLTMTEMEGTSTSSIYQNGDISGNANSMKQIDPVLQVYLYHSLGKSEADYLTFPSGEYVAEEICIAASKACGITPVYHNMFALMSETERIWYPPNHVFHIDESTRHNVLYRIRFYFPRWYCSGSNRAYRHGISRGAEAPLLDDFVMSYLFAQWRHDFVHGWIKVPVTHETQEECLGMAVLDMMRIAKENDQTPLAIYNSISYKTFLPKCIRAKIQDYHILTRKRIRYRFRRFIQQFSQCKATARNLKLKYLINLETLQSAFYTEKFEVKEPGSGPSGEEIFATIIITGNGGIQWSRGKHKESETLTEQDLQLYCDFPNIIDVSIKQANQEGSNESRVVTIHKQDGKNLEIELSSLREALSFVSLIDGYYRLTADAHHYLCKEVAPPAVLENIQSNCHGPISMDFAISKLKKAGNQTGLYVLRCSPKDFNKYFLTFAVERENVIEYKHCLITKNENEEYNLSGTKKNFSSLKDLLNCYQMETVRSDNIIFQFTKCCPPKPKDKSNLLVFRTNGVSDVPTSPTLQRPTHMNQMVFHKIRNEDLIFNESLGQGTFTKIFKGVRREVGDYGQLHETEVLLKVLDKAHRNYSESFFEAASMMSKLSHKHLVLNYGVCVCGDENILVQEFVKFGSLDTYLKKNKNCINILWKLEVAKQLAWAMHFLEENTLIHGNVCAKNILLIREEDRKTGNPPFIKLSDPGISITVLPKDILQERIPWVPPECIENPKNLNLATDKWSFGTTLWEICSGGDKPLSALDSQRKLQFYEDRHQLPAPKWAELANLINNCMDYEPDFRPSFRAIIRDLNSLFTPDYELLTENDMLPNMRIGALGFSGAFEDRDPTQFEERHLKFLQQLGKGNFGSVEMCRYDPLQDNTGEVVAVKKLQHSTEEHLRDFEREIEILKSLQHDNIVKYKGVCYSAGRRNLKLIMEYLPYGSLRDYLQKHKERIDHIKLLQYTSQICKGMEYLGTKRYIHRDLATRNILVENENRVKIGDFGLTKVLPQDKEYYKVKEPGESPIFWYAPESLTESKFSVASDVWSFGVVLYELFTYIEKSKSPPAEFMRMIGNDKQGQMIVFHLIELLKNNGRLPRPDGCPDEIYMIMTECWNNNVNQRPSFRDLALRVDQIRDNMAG

[7] = target: Dual specificity mitogen-activated protein kinase kinase 1 (Homo sapiens) (UniProt Q02750); assay: Inhibition of MEK1 at 5 to 10 uM
Dual specificity mitogen-activated protein kinase kinase 1 (Homo sapiens), sequence (Q02750 whole entry): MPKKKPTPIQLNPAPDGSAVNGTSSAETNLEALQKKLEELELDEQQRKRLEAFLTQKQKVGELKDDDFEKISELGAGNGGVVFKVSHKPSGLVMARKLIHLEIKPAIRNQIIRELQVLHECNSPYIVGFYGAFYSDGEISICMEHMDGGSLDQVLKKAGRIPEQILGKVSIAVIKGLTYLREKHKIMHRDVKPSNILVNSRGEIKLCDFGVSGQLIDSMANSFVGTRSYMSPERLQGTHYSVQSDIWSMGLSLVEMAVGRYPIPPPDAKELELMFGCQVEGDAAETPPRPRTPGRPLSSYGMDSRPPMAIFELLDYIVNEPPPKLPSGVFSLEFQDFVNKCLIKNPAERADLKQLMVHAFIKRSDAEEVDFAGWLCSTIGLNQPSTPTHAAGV

[8] = target: T1, Inhibitor of nuclear factor kappa-B kinase subunit beta (Homo sapiens) (UniProt O14920); assay: Inhibition of IKK-beta at 5 to 10 uM
T1 sequence (whole entry): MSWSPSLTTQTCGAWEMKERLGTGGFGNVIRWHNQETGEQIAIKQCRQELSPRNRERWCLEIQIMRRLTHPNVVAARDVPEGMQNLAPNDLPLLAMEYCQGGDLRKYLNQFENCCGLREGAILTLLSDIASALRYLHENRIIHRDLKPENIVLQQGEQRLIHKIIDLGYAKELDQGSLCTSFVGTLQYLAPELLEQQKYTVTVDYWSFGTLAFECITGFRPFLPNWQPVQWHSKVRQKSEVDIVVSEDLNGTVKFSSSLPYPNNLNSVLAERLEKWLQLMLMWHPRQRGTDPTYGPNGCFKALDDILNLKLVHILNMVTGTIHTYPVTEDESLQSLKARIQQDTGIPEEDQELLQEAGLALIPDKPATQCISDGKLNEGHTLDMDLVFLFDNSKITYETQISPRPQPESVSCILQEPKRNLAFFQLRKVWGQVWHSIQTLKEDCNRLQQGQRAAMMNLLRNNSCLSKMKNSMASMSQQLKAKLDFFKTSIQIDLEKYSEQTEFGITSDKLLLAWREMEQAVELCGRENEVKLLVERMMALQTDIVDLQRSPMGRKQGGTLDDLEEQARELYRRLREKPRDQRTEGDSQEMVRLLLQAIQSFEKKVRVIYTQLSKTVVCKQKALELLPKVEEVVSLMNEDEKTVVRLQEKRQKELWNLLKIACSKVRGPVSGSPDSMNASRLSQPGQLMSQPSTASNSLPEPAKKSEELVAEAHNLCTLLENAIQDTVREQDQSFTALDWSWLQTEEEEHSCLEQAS

[9] = target: T2, Serine/threonine-protein kinase 4 (Homo sapiens) (UniProt Q13043); assay: Inhibition of MST1 at 5 to 10 uM
T2 sequence (whole entry): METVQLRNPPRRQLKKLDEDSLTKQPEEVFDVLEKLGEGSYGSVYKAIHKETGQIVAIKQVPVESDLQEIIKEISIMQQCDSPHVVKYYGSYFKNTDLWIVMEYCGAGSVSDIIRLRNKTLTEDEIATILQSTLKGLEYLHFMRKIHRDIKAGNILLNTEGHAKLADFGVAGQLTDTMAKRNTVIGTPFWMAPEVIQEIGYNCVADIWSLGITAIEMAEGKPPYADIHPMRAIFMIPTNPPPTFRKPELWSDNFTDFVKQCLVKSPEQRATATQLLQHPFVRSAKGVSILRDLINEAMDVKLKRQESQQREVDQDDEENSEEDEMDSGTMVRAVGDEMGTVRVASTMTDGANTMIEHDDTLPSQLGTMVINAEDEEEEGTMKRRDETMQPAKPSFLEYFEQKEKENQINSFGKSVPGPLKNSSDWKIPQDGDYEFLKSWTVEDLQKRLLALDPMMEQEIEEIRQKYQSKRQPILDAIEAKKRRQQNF

[10] = target: Dual specificity tyrosine-phosphorylation-regulated kinase 1A (Homo sapiens) (UniProt Q13627); assay: Inhibition of DYRK1A at 5 to 10 uM
[11] = target: Serine/threonine-protein kinase mTOR (Homo sapiens, UniProt P42345); assay: Inhibition of mTOR
Method in brief: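 mTOR (FRAP1) kinase assay using GFP-4E-BP1 substrate and a Tb-labelled anti-phospho-4E-BP1 (Thr46) antibody in a TR-FRET format, under the manufacturer's conditions; averages of two independent experiments run in duplicate.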

[12] = target: RAC-alpha serine/threonine-protein kinase (Homo sapiens) (UniProt P31749); assay: Inhibition of AKT1 at 5 to 10 uM
RAC-alpha serine/threonine-protein kinase (Homo sapiens), sequence (P31749 whole entry): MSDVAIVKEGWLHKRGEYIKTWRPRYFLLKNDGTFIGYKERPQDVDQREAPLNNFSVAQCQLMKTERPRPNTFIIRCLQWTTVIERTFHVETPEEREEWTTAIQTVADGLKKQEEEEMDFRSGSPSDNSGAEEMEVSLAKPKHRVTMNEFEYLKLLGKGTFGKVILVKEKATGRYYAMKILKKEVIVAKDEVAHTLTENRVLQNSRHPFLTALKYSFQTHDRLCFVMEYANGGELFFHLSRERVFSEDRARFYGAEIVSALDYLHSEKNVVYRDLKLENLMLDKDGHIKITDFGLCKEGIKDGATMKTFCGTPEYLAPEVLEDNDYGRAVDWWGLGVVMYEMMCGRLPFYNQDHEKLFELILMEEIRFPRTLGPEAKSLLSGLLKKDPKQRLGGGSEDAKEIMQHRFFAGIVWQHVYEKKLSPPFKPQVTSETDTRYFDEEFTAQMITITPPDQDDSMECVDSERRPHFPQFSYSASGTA

[13] = target: Mitogen-activated protein kinase 8 (Homo sapiens) (UniProt P45983); assay: Inhibition of JNK1 at 5 to 10 uM
Mitogen-activated protein kinase 8 (Homo sapiens), sequence (P45983 whole entry): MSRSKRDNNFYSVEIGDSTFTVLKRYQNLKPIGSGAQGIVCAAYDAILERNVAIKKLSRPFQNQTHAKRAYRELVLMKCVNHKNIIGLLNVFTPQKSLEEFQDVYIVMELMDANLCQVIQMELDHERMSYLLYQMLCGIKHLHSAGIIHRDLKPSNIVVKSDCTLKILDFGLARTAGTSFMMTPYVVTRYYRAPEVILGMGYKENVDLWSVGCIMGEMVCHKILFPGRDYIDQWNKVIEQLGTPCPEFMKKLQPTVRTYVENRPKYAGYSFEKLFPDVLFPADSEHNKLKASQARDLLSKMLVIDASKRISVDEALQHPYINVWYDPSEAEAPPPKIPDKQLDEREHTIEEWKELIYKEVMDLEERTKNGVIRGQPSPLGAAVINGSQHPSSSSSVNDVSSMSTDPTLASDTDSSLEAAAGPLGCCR

[14] = target: T3, NUAK family SNF1-like kinase 1 (Homo sapiens) (UniProt O60285); assay: Inhibition of ARK5 at 5 to 10 uM
T3 sequence (whole entry): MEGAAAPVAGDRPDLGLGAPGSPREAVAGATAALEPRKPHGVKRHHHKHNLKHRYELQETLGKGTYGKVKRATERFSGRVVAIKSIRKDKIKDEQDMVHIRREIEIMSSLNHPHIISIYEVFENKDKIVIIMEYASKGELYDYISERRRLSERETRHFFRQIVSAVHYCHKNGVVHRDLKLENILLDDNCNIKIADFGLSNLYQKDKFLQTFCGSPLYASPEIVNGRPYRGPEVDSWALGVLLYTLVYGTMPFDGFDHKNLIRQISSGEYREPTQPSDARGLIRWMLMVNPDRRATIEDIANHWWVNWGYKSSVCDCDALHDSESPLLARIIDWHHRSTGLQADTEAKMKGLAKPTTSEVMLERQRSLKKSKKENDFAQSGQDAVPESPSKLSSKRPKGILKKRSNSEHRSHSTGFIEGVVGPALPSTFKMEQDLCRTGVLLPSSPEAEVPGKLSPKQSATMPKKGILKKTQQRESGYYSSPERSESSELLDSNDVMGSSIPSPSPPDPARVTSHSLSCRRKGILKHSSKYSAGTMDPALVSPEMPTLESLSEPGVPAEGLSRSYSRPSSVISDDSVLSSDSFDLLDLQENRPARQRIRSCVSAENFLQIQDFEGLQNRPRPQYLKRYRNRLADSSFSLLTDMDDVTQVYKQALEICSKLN

[15] = target: Hepatocyte growth factor receptor (Homo sapiens) (UniProt P08581); assay: Inhibition of MET at 5 to 10 uM
Hepatocyte growth factor receptor (Homo sapiens), sequence (P08581 whole entry): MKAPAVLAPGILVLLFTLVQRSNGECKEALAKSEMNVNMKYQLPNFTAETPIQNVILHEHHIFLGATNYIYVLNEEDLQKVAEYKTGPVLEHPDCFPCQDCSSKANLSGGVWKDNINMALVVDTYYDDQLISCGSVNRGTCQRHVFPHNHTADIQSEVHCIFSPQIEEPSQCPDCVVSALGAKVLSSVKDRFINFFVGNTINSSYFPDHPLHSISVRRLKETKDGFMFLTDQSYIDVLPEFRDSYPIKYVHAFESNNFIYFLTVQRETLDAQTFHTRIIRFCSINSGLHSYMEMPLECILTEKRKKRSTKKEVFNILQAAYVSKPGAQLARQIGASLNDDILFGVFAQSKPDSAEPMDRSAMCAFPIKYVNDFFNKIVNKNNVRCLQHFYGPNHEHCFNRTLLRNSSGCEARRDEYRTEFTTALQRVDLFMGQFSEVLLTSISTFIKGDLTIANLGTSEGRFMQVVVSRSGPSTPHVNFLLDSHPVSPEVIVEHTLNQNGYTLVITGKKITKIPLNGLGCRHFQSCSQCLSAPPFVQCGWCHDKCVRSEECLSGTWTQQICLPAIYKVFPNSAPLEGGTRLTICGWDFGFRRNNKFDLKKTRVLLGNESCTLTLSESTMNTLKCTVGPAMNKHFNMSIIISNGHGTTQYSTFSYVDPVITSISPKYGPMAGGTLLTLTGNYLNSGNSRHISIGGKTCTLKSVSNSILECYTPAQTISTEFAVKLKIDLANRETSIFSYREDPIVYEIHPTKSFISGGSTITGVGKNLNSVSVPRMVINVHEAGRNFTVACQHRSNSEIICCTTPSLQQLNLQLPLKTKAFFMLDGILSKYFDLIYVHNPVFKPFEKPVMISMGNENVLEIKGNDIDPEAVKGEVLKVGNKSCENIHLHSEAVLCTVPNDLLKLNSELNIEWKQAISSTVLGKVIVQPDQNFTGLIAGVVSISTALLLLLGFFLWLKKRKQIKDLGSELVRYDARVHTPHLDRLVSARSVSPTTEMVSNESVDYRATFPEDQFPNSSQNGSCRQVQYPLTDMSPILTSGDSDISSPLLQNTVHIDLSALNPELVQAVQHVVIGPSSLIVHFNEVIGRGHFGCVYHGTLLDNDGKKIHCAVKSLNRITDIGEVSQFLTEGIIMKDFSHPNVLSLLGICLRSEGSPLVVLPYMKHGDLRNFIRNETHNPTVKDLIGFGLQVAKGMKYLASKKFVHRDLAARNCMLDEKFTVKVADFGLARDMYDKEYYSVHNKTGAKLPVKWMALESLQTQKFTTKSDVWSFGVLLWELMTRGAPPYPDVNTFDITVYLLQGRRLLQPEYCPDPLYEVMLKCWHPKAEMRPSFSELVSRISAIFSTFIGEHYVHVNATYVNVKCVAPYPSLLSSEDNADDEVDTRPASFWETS

[16] = target: Focal adhesion kinase 1 (Homo sapiens) (UniProt Q05397); assay: Inhibition of FAK at 5 to 10 uM
[17] = Inhibition of PDGFR at 5 to 10 uM

Serine/threonine-protein kinase pim-2 (Homo sapiens), sequence (Q9P1W9 whole entry, looked up): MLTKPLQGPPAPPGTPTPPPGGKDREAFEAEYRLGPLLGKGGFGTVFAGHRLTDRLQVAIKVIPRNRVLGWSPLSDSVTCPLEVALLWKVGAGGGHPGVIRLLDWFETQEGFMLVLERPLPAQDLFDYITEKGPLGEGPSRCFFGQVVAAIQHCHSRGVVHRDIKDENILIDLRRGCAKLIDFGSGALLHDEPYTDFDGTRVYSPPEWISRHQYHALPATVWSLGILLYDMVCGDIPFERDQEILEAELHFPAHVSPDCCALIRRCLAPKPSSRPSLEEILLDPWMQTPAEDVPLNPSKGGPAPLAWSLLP

CS(=O)(=O)N1CCN(Cc2cn3c(Cl)c(-c4cccc5[nH]ncc45)nc(N4CCOCC4)c3n2)CC1
inhibition [1]: < 50% | EC50 [2]: 495 nM | inhibition [3]: < 50% | inhibition [4]: < 50% | inhibition [5]: < 50% | inhibition [6]: < 50% | inhibition [7]: < 50% | inhibition [8]: < 50% | inhibition [9]: < 50% | inhibition [10]: < 50% | IC50 [11]: > 10000 nM | inhibition [12]: 50% | inhibition [13]: < 50% | inhibition [14]: < 50% | inhibition [15]: < 50% | inhibition [16]: 50% | inhibition [17]: < 50%

CS(=O)(=O)N1CCN(Cc2cn3cc(-c4cccc5[nH]ncc45)nc(N4CCOCC4)c3n2)CC1
inhibition [1]: < 50% | inhibition [3]: < 50% | inhibition [4]: < 50% | inhibition [5]: < 50% | inhibition [6]: < 50% | inhibition [7]: < 50% | inhibition [8]: < 50% | inhibition [9]: < 50% | inhibition [10]: < 50% | IC50 [11]: > 10000 nM | inhibition [12]: < 50% | inhibition [13]: < 50% | inhibition [14]: < 50% | inhibition [15]: < 50% | inhibition [16]: 50% | inhibition [17]: < 50%

O=C(NCCN1CCOCC1)c1cn2cc(-c3cccc4[nH]ncc34)nc(N3CCOCC3)c2n1
inhibition [1]: < 50% | EC50 [2]: 452 nM | inhibition [3]: < 50% | inhibition [4]: < 50% | inhibition [5]: < 50% | inhibition [6]: < 50% | inhibition [7]: < 50% | inhibition [8]: < 50% | inhibition [9]: < 50% | inhibition [10]: < 50% | IC50 [11]: > 10000 nM | inhibition [12]: 50% | inhibition [13]: < 50% | inhibition [14]: < 50% | inhibition [15]: < 50% | inhibition [16]: 50% | inhibition [17]: < 50%

CS(=O)(=O)N1CCN(Cc2cn3c(C#N)c(-c4cccc5[nH]ncc45)nc(N4CCOCC4)c3n2)CC1
inhibition [1]: < 50% | EC50 [2]: 203 nM | inhibition [3]: < 50% | inhibition [4]: < 50% | inhibition [5]: < 50% | inhibition [6]: < 50% | inhibition [7]: < 50% | inhibition [8]: < 50% | inhibition [9]: < 50% | inhibition [10]: < 50% | IC50 [11]: > 10000 nM | inhibition [12]: 50% | inhibition [13]: < 50% | inhibition [14]: < 50% | inhibition [15]: < 50% | inhibition [16]: 50% | inhibition [17]: < 50%

CN(C)CCCNC(=O)c1cn2cc(-c3cccc4[nH]ncc34)nc(N3CCOCC3)c2n1
inhibition [1]: < 50% | EC50 [2]: 429 nM | inhibition [3]: < 50% | inhibition [4]: < 50% | inhibition [5]: < 50% | inhibition [6]: < 50% | inhibition [7]: < 50% | inhibition [8]: < 50% | inhibition [9]: < 50% | inhibition [10]: < 50% | IC50 [11]: > 10000 nM | inhibition [12]: 50% | inhibition [13]: < 50% | inhibition [14]: < 50% | inhibition [15]: < 50% | inhibition [16]: 50% | inhibition [17]: < 50%

COCCCNC(=O)c1cn2cc(-c3cccc4[nH]ncc34)nc(N3CCOCC3)c2n1
inhibition [1]: < 50% | EC50 [2]: 114 nM | inhibition [3]: < 50% | inhibition [4]: < 50% | inhibition [5]: < 50% | inhibition [6]: < 50% | inhibition [7]: < 50% | inhibition [8]: < 50% | inhibition [9]: < 50% | inhibition [10]: < 50% | IC50 [11]: > 10000 nM | inhibition [12]: 50% | inhibition [13]: < 50% | inhibition [14]: < 50% | inhibition [15]: < 50% | inhibition [16]: 50% | inhibition [17]: < 50%

CNC(=O)c1cn2cc(-c3cccc4[nH]ncc34)nc(N3CCOCC3)c2n1
inhibition [1]: < 50% | EC50 [2]: 600 nM | inhibition [3]: < 50% | inhibition [4]: < 50% | inhibition [5]: < 50% | inhibition [6]: < 50% | inhibition [7]: < 50% | inhibition [8]: < 50% | inhibition [9]: < 50% | inhibition [10]: < 50% | IC50 [11]: > 10000 nM | inhibition [12]: 50% | inhibition [13]: < 50% | inhibition [14]: < 50% | inhibition [15]: < 50% | inhibition [16]: 50% | inhibition [17]: < 50%

CS(=O)(=O)N1CCN(Cc2nc3c(N4CCOCC4)nc(-c4cccc5[nH]ncc45)cn3c2Br)CC1
inhibition [1]: < 50% | EC50 [2]: 208 nM | inhibition [3]: < 50% | inhibition [4]: < 50% | inhibition [5]: < 50% | inhibition [6]: < 50% | inhibition [7]: < 50% | inhibition [8]: < 50% | inhibition [9]: < 50% | inhibition [10]: < 50% | IC50 [11]: > 10000 nM | inhibition [12]: 50% | inhibition [13]: < 50% | inhibition [14]: < 50% | inhibition [15]: < 50% | inhibition [16]: 50% | inhibition [17]: < 50%

— ChEMBL document CHEMBL1955823, “Imidazo[1,2-a]pyrazines as novel PI3K inhibitors” (Bioorg Med Chem Lett, 2012)
